G6PDH counter = L. mesenteroides G6PDH inhibition counter-screen; inhibition, % at 5 µM; AID 1020; Purified L. mesenteroides G6PDH, diaphorase/resazurin coupled fluorescence, 45 min; 200,000 tested, 0.12% active; in the data active = inhibition above about 50%
UBC9 SUMO inh = inhibitors of human SUMOylation (UBC9); P63279; AID 2006; 290,000 tested, 0.36% active; inhibition, % at 35 µM; HTRF SUMOylation assay, SAE1/SAE2 + UBC9, in vitro; in the data active = inhibition above about 50%, passing the limit was not always enough; inconclusive = no clear call, values can overlap the other calls
p97 inhibitor = inhibitors of human p97 ATPase; 220,000 tested, 0.42% active; recombinant p97 ATPase, Kinase-Glo ATP luminescence, 3 h; P55072; inhibition, % at 8 µM; in the data active = inhibition above about 15%;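 note: 0% = DMSO vehicle and 100% = wells lacking enzyme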
Target sequence (P55072 whole entry, looked up): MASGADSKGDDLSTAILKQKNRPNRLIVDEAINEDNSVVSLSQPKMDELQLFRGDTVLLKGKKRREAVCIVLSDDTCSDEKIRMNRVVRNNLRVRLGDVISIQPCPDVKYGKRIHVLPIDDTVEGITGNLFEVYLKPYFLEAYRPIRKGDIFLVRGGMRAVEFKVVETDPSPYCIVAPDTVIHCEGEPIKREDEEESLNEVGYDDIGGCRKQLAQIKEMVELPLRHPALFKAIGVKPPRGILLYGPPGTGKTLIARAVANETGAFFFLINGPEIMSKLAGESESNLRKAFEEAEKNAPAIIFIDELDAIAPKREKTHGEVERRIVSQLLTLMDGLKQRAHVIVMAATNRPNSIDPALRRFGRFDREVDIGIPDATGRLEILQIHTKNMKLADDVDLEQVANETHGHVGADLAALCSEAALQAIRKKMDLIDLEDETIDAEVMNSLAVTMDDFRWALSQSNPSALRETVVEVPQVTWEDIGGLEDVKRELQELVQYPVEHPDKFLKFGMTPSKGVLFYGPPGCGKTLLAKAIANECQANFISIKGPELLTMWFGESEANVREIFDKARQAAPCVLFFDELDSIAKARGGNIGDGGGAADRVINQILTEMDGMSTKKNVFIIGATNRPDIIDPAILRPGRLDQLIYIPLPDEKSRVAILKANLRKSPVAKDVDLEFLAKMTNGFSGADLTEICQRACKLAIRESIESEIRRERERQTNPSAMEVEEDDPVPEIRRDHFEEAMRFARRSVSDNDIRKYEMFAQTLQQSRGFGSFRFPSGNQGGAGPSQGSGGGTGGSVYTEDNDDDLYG
HKDC1 inh = blocks human hexokinase HKDC1 activity. Q2TB90. recombinant HKDC1, G6PDH/diaphorase resazurin coupled fluorescence. inhibition, % at 20 µM. 340,000 tested, 0.16% active. AID 493160;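 active = inhibition above about 35% when tested at 20 µM, limit read from the data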;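 note: plate controls were DMSO wells with enzyme for no effect and DMSO wells lacking enzyme for full effect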
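System: Recombinant HKDC1 hexokinase | Amount: HKDC1 at 5 µg/mL | Reagent: Glucose with 1 mM ATP | Doses: Single 20 µM dose | Incubation: Reaction time 90 min, room temperature, protected from light | Signal: Coupled resazurin fluorescence, excitation 525 nm, emission 613 nm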
Diaph inh CS = counter-screen for diaphorase-based assays: diaphorase inhibitors and chemical oxidizers | diaphorase resazurin-to-resorufin fluorescence, NADH, 16 min; bacterial (C. kluyveri) enzyme, not human | inhibition, % at 20 µM | 190,000 tested, 0.69% active | AID 1217;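 active = primary screen inhibition at 20 µM above a set limit, cut at about 50% in these data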;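 note: plate controls were DMSO with full reaction for no effect and wells lacking NADH for full effect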
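Test system: Clostridium kluyveri diaphorase enzyme / Quantity: diaphorase at 0.14 U/mL in enzyme working solution / Incubation: 16-min room-temperature incubation before reading / Benchmarks: NADH-free wells as positive control, DMSO-only neutral wells / Signal: resorufin fluorescence 544/590 nm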
p97 inh conf = human p97 ATPase inhibition, confirmation; recombinant p97 ATPase, Kinase-Glo ATP luminescence; shares compounds with p97 inhibitor; 760 tested, 44% active; inhibition, % at 8 µM; AID 1517;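 active = percent inhibition of p97 ATPase above a set limit, the primary screen's mean plus 3 SD, cut at about 15% in these data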;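 note: 0% = DMSO wells and 100% = wells lacking p97 protein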
Active calls of the source: *; ? = inconclusive; / = no result given. A selection: hits, their analogues and other compounds. The true share with any hit is near 0.95%.

SMILES	G6PDH counter	UBC9 SUMO inh	p97 inhibitor	HKDC1 inh	Diaph inh CS	p97 inh conf
COC(=O)CC1Sc2ccccc2NC1=O (centres undefined)	4.2	1.7	16.2*	-5.5	10.4	5.0
Cc1ccccc1Oc1nc2c(C)cccn2c(=O)c1/C=C(\C#N)C(=O)NC1CCS(=O)(=O)C1 (centres undefined)	/	25.4	15.4*	3.6	/	7.3
Cn1cccc1CC(=O)NNC(=O)Nc1ccc(Cl)cc1	5.8	13.5	18.8*	17.9	-1.4	7.2
COC(=O)c1ccccc1NC(=S)NC(=O)C1CCCCC1	7.0	0.0	17.6*	0.9	6.2	18.9*
CCn1nc(CC(=O)Nc2nnc(CC(=O)N3CCOCC3)s2)c2ccccc2c1=O	2.1	-6.7	19.9*	0.9	8.9	8.0
O=C(N/N=C/c1c[nH]c2ccccc12)c1cc(-c2ccc(-c3ccccc3)cc2)n[nH]1	-3.5	26.3	17.1*	-2.8	4.2	10.9
CCOC(=O)c1nn(-c2ccc(F)cc2)c(=O)cc1OCC(=O)Nc1ccc(F)c(F)c1	/	/	/	-5.1	/	/
COc1ccc(C(=O)/C=C/Nc2ccc(S(=O)(=O)Nc3cc(OC)nc(OC)n3)cc2)c(OC)c1	/	6.8	/	-2.2	/	/
COc1ccc(C[C@](C)(N)C(=O)O)cc1OC	/	/	/	-6.0	/	/
COc1cc2c(C#N)c(N3CCCC3)nc(N)c2c(N)n1	/	/	26.1*	25.8	/	3.9
COc1ccc(Nc2nc(-c3ccccc3)nc3ccccc23)cc1S(=O)(=O)N1CCOCC1	/	15.7	16.1*	25.3	/	12.6
Oc1[nH]c(=S)sc1/C=C1\C(c2ccccc2)=Nc2ccccc21	6.1	18.7	22.7*	16.8	9.0	53.2*
Nc1ccc(C(=O)O)c(O)c1	12.3	7.4	6.5	7.2	21.8	/
O=C(NC1CCCCC1)Oc1ccccc1	/	-4.6	-2.4	-3.5	/	/
Cc1ccc(-c2nnn3c2nc(Cl)c2ccccc23)cc1	-2.3	7.9	16.7*	1.7	-7.9	8.1
COc1cc(C(=O)NC2CC(C)(C)CC(C)(C)C2)ccc1OC1CCN(C(C)=O)CC1	/	11.3	/	-6.1	/	/
S=C(Nc1ccc(Cl)cc1)Nc1cccc2cnccc12	32.6	99.1	18.2*	7.5	51.2*	5.2
COC(=O)c1ccccc1NC(=S)NC(=O)c1ccccc1C	0.9	12.8	36.0*	0.7	20.0	38.7*
COC(=O)c1ccccc1NC(=S)NC(=O)c1ccccc1	8.8	10.2	25.6*	3.4	5.9	21.1*
CCOC(=O)c1c(N2C(=O)C=CC2=O)sc(C)c1C	8.4	25.2	15.2*	0.3	11.7	6.5
Cc1cccc(NC(=O)CSc2nnc(CNC(=O)c3ccco3)n2C)c1	/	15.7	/	-5.6	/	/
CCOC(=O)CC1(NC(=O)C2CCC(=O)N(Cc3ccccc3OC)C2)CCCCC1 (centres undefined)	/	-17.5	/	-4.4	/	/
Cc1[nH]n(-c2ccccc2)c(=O)c1N=Nc1ccc2c(c1)OCO2	2.5	14.1	3.0	-1.2	1.8	/
COC1=C(Nc2ccc(OC)cc2)C(=O)c2ccccc2C1=O	32.8	34.5	4.5	-2.3	11.2	/
Cc1ccc2[nH]c3c(c2c1)CCC3=O	0.1	44.5	5.1	-4.4	3.7	/
SMILES	G6PDH counter	UBC9 SUMO inh	p97 inhibitor	HKDC1 inh	Diaph inh CS	p97 inh conf
CCCCCn1c(=O)[nH]c2cc(C(=O)NCCc3ccc(OC)c(OC)c3)ccc2c1=O	3.8	21.3	-7.4	-3.2	6.5	/
COc1ccc2c(c1)Cc1sc(NC(=O)c3ccccc3)nc1-2	22.3	92.6	18.4*	6.5	15.3	1.8
COc1cc2ccccc2cc1C(=O)N1CCN(c2ccccc2O)CC1	/	/	/	9.2	/	/
Cc1ccc(-c2cc3c(nn2)-c2ccccc2C3=O)cc1	/	-7.9	-36.0	-6.0	/	/
C[C@@]12C(=O)Nc3ccccc3C(=O)N1[C@H]1c3cc(Br)ccc3OC[C@@H]1[C@@H]2c1ccccc1	/	/	/	9.4	/	/
CC(=O)NCCC(=O)Nc1ccc(C(N)=O)cc1	18.1	5.0	22.8*	-7.3	1.2	7.3
COc1ccc(/C=N\NC(=O)c2cc(O)c(O)c(O)c2)cc1CN1CCN(c2ccc(F)cc2)CC1	-20.0	18.9	16.6*	4.5	63.1*	25.9*
CCCSC1=N/C(=C\c2ccc([N+](=O)[O-])o2)C(=O)S1	4.4	5.1	3.2	18.6	40.8	/
Cc1ccc(O)c(N)c1	/	/	/	-0.2	/	/
c1ccc(CN2CCN(C(c3ccccc3)c3nnnn3Cc3ccccc3)CC2)cc1 (centres undefined)	4.9	-29.5	-3.2	-0.1	3.4	/
Cc1[nH]c2ccccc2c1C(=O)CCl	5.2	9.8	36.1*	12.0	16.7	37.4*
Cc1ccc(S(=O)(=O)/N=C2\C=C(NS(=O)(=O)c3ccccc3)C(=O)c3ccccc32)cc1	/	/	/	28.7	/	/
c1ccc(Cc2nc3ccccc3s2)cc1	/	/	/	-3.7	/	/
O=C(Nc1ccccc1)C1CC2CCCC(C1)C2=O (centres undefined)	15.0	18.1	16.8*	-6.6	11.9	5.7
CC(N=C1NS(=O)(=O)c2ccccc21)C(=O)NCc1ccc(F)cc1 (centres undefined)	/	/	/	-4.1	/	/
Cc1noc(C)c1S(=O)(=O)Nc1ccc2c(c1)C(=O)N([C@H](C)CO)C[C@H](C)[C@@H](CN(C)C(=O)Nc1ccc3c(c1)OCO3)O2	/	/	/	4.4	/	/
CCC(Oc1cc(Cl)ccc1Cl)C(=O)N1CCCN(C)CC1 (centres undefined)	/	11.5	/	1.8	/	/
C#CCOCCOCCOCCNc1nc(N2CCN(C(=O)[C@H](Cc3ccc(O)cc3)n3cc([C@@H](N)CC(C)C)nn3)CC2)nc(N2CCN(C(=O)[C@H](Cc3cc4ccccc4[nH]3)n3cc([C@@H](N)CC(C)C)nn3)CC2)n1	-2.1	-50.0	20.2*	8.6	-40.3	12.8
O=C(Nc1cccc(NC(=O)c2ccc(Cl)cc2Cl)c1)c1cccnc1	/	13.5	/	-4.3	/	/
CC[N+](C)(C)CCN(Cc1ccc(Cl)cc1)c1ccccn1	8.8	2.3	15.0*	-3.2	10.0	3.5

Screens deposited in PubChem BioAssay by several laboratories.
